≈ marks a conversion by molar mass, not a printed value.
How the values were obtained:
[1] = system: Micrococcus luteus; test: Antibacterial activity against Micrococcus luteus ATCC 10240 at 0.1 mM incubated for 24 hrs at 37 degC by agar diffusion assay; format: functional; settings: ATCC 10240, 24 h, read-out: DIZ
In short: (§1)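 Agar well diffusion. 50 μL of a 0.1 mM solution in 1:9 DMSO/MeOH was added to 9 mm wells in Standard I nutrient agar or Mueller Hinton II agar. Plates were incubated at 37 °C for 24 h, or 44 h for M. vaccae, then inhibition zones were read. Unclear zones were scored separately.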

[2] = system: Mycolicibacterium vaccae; test: Antibacterial activity against Mycobacterium vaccae IMET10670 at 0.1 mM incubated for 44 hrs at 37 degC by agar diffusion assay; format: functional; settings: IMET10670, 44 h, read-out: DIZ; in short: as §1
[3] = system: Acinetobacter baumannii; test: Antibacterial activity against Acinetobacter baumannii ATCC 17961 at 0.1 mM incubated for 24 hrs at 37 degC by agar diffusion assay; format: functional; settings: ATCC 17961, 24 h, read-out: DIZ; in short: as §1
[4] = system: Pseudomonas aeruginosa; test: Antibacterial activity against wild type Pseudomonas aeruginosa K799 at 0.1 mM incubated for 24 hrs at 37 degC by agar diffusion assay; format: functional; settings: K799, 24 h, read-out: DIZ; in short: as §1
[5] = system: Pseudomonas aeruginosa; test: Antibacterial activity against Pseudomonas aeruginosa K799/61 at 0.1 mM incubated for 24 hrs at 37 degC by agar diffusion assay; format: functional; settings: K799/61, 24 h, read-out: DIZ; in short: as §1
[6] = system: Escherichia coli; test: Antibacterial activity against Escherichia coli X580 at 0.1 mM incubated for 24 hrs at 37 degC by agar diffusion assay; format: functional; settings: X580, 24 h, read-out: DIZ; in short: as §1
[7] = system: Escherichia coli; test: Antibacterial activity against Escherichia coli DC0 at 0.1 mM incubated for 24 hrs at 37 degC by agar diffusion assay; format: functional; settings: DC0, 24 h, read-out: DIZ; in short: as §1
[8] = system: Escherichia coli; test: Antibacterial activity against Escherichia coli DC2 at 0.1 mM incubated for 24 hrs at 37 degC by agar diffusion assay; format: functional; settings: DC2, 24 h, read-out: DIZ; in short: as §1
[9] = system: Acinetobacter baumannii; test: Antibacterial activity against Acinetobacter baumannii ATCC 17961 assessed as unclear inhibition zone or inhibition zone with many colonies at 0.1 mM incubated for 24 hrs at 37 degC by agar diffusion assay; format: functional; settings: ATCC 17961, 24 h, read-out: DIZ; in short: as §1
[10] = system: Pseudomonas aeruginosa; test: Antibacterial activity against wild type Pseudomonas aeruginosa K799 assessed as unclear inhibition zone or inhibition zone with many colonies at 0.1 mM incubated for 24 hrs at 37 degC by agar diffusion assay; format: functional; settings: K799, 24 h, read-out: DIZ; in short: as §1
[11] = system: Pseudomonas aeruginosa; test: Antibacterial activity against Pseudomonas aeruginosa K799/61 assessed as unclear inhibition zone or inhibition zone with many colonies at 0.1 mM incubated for 24 hrs at 37 degC by agar diffusion assay; format: functional; settings: K799/61, 24 h, read-out: DIZ; in short: as §1
[12] = system: Escherichia coli; test: Antibacterial activity against Escherichia coli X580 assessed as unclear inhibition zone or inhibition zone with many colonies at 0.1 mM incubated for 24 hrs at 37 degC by agar diffusion assay; format: functional; settings: X580, 24 h, read-out: DIZ; in short: as §1
[13] = system: Escherichia coli; test: Antibacterial activity against Escherichia coli DC0 assessed as unclear inhibition zone or inhibition zone with many colonies at 0.1 mM incubated for 24 hrs at 37 degC by agar diffusion assay; format: functional; settings: DC0, 24 h, read-out: DIZ; in short: as §1
[14] = system: Bacillus subtilis; test: Antibacterial activity against Bacillus subtilis ATCC 6633 by broth microdilution method; format: functional
In short: (§2)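 Broth microdilution in Mueller-Hinton broth No.2 (MHII) following CLSI guidelines. The MIC (μM) was read by visual end point. Each compound was tested in triplicate.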

[15] = system: Staphylococcus aureus; test: Antibacterial activity against Staphylococcus aureus SG511 by broth microdilution method; format: functional; in short: as §2
[16] = system: Micrococcus luteus; test: Antibacterial activity against Micrococcus luteus ATCC 10240 by broth microdilution method; format: functional; in short: as §2
[17] = system: Mycolicibacterium vaccae; test: Antibacterial activity against Mycobacterium vaccae IMET10670 by broth microdilution method; format: functional; in short: as §2
[18] = system: Acinetobacter baumannii; test: Antibacterial activity against Acinetobacter baumannii ATCC 17961 by broth microdilution method; format: functional; in short: as §2
[19] = system: Pseudomonas aeruginosa; test: Antibacterial activity against wild type Pseudomonas aeruginosa K799 by broth microdilution method; format: functional; in short: as §2
[20] = system: Pseudomonas aeruginosa; test: Antibacterial activity against Pseudomonas aeruginosa K799/61 by broth microdilution method; format: functional; in short: as §2
[21] = system: Escherichia coli; test: Antibacterial activity against Escherichia coli DC0 by broth microdilution method; format: functional; in short: as §2
[22] = system: Escherichia coli; test: Antibacterial activity against Escherichia coli DC2 by broth microdilution method; format: functional; in short: as §2
[23] = system: Bacillus subtilis; test: Antibacterial activity against Bacillus subtilis ATCC 6633 at 0.1 mM incubated for 24 hrs at 37 degC by agar diffusion assay; format: functional; settings: ATCC 6633, 24 h, read-out: DIZ; in short: as §1
[24] = system: Staphylococcus aureus; test: Antibacterial activity against Staphylococcus aureus SG511 at 0.1 mM incubated for 24 hrs at 37 degC by agar diffusion assay; format: functional; settings: SG511, 24 h, read-out: DIZ; in short: as §1
[25] = Retention time of the compound in presence of methyl mercaptoacetate in CH3CN/PBS solution at 37 degC incubated for 3 hrs by HPLC method; format: physicochemical; settings: buffer
[26] = system: Mycolicibacterium vaccae; test: Antibacterial activity against Mycobacterium vaccae IMET10670 assessed as unclear inhibition zone or inhibition zone with many colonies at 0.1 mM incubated for 44 hrs at 37 degC by agar diffusion assay; format: functional; settings: IMET10670, 44 h, read-out: DIZ; in short: as §1

CC1=C(Br)C(=O)C(C(C)(C)CC(=O)N2CCN(c3cc4c(cc3F)c(=O)c(C(=O)O)cn4C3CC3)CC2)=C(C)C1=O
zone of inhibition at 100 µM [1]: 19 mm
zone of inhibition at 100 µM [2]: 37 mm
zone of inhibition at 100 µM [3]: 18 mm
zone of inhibition at 100 µM [4]: 29 mm
zone of inhibition at 100 µM [5]: 29 mm
zone of inhibition at 100 µM [6]: 33 mm
zone of inhibition at 100 µM [7]: 17 mm
zone of inhibition at 100 µM [8]: 24 mm
zone of inhibition at 100 µM [9]: 23 mm
zone of inhibition at 100 µM [10]: 35 mm
zone of inhibition at 100 µM [11]: 38 mm
zone of inhibition at 100 µM [12]: 40 mm
zone of inhibition at 100 µM [13]: 21 mm
MIC [14]: < 0.05 µM
MIC [15]: 0.1 µM (≈ 0.0628 µg/mL)
MIC [16]: 1.56 µM (≈ 0.98 µg/mL)
MIC [17]: 2 µM (≈ 1.26 µg/mL)
MIC [18]: 0.78 µM (≈ 0.49 µg/mL)
MIC [19]: 5 µM (≈ 3.14 µg/mL)
MIC [20]: 2.5 µM (≈ 1.57 µg/mL)
MIC [21]: 12.5 µM (≈ 7.86 µg/mL)
MIC [22]: 8.33 µM (≈ 5.24 µg/mL)
zone of inhibition at 100 µM [23]: 35 mm
zone of inhibition at 100 µM [24]: 25 mm

COC(=O)CSc1c(C)c(O)c(C)c2c1OC(=O)CC2(C)C
Retention_time [25]: 9.2 min

CC1=CC(=O)C(C(C)(C)CC(=O)N2CCN(c3ccccc3)CC2)=C(C)C1=O
Retention_time [25]: 11.1 min

CC1=CC(=O)C(C(C)(C)CC(=O)N2CCN(c3cc4c(cc3F)c(=O)c(C(=O)O)cn4C3CC3)CC2)=C(C)C1=O
zone of inhibition at 100 µM [1]: 28 mm
zone of inhibition at 100 µM [2]: 32 mm
zone of inhibition at 100 µM [3]: 26 mm
zone of inhibition at 100 µM [4]: 41 mm
zone of inhibition at 100 µM [5]: 35 mm
zone of inhibition at 100 µM [6]: 32 mm
zone of inhibition at 100 µM [7]: 21 mm
zone of inhibition at 100 µM [8]: 27 mm
zone of inhibition at 100 µM [26]: 42 mm
zone of inhibition at 100 µM [9]: 32 mm
zone of inhibition at 100 µM [11]: 42 mm
zone of inhibition at 100 µM [12]: 40 mm
zone of inhibition at 100 µM [13]: 29 mm
MIC [14]: < 0.05 µM
MIC [15]: < 0.05 µM
MIC [16]: 0.2 µM (≈ 0.11 µg/mL)
MIC [17]: 0.5 µM (≈ 0.275 µg/mL)
MIC [18]: 0.39 µM (≈ 0.214 µg/mL)
MIC [19]: 1.25 µM (≈ 0.687 µg/mL)
MIC [20]: 2.5 µM (≈ 1.37 µg/mL)
MIC [21]: 12.5 µM (≈ 6.87 µg/mL)
MIC [22]: 6.25 µM (≈ 3.43 µg/mL)
zone of inhibition at 100 µM [23]: 39 mm
zone of inhibition at 100 µM [24]: 33 mm

c1ccc(N2CCNCC2)cc1 [PHENYLPIPERAZINE]
Retention_time [25]: 8.5 min

Source: ChEMBL document CHEMBL3585272, “Syntheses and Antibacterial Activity of N-Acylated Ciprofloxacin Derivatives Based on the Trimethyl Lock” (ACS Med Chem Lett, 2015)
